# Data taken from ChEMBL document CHEMBL4513216, “Probing the Open Global Health Chemical Diversity Library for Multistage-Active Starting Points for Next-Generation Antimalarials” (ACS Infect Dis, 2020).
# Experiment: Toxicity liver stage against HepG2, at 10uM
# Format: cell-based
# Design: test concentration 10 uM, cell line HepG2-A16-CD81EGFP
# Conditions: human, HepG2-A16-CD81EGFP cells; read-out: INHIBITION
# In short: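 Uninfected HepG2-A16-CD81EGFP cells, 3 × 10^3 per well, 1536-well, plated on prespotted compound at 10 μM final, parasite-free screening media added to match infected plates; puromycin 10 μM positive, DMSO 0.5% negative; run in parallel with 48 h PbLuc assay at 37 °C, 5% CO2; viability by CellTiter-Glo luminescence, normalized to controls.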
smiles,measurement,value
O=C(Nc1ccc(F)c(Br)c1)N1CCCC1,cytotoxicity at 10 µM,2.32%
O=C(NC[C@H]1OC[C@@H](NC2COC2)[C@@H]1O)Nc1ccccc1,cytotoxicity at 10 µM,4.43%
CC[C@H]1CN(C(=O)c2cccnc2)CC[C@H]1CC(=O)NC1CC1,cytotoxicity at 10 µM,4.18%
COC(=O)[C@@H]1CN(C(=O)NC(C)C)CCN1S(=O)(=O)c1ccccc1,cytotoxicity at 10 µM,2.17%
CSc1ccc(C(=O)N2CC(=O)N(CC3CC3)CC(O)C2)cc1 (stereo not given),cytotoxicity at 10 µM,0.174%
COc1ccc2c(ccn2CCC(=O)Nc2ccc(C(N)=O)cc2)c1,cytotoxicity at 10 µM,6.1%
Cc1cc(N2CCOCC2)nc(N(C)CCO)c1C#N,cytotoxicity at 10 µM,2.17%
COc1cn(CC(=O)N2CCC(c3ccccc3)CC2)c(C)cc1=O,cytotoxicity at 10 µM,1.11%
O=C(NC1CCN(c2ccc(-c3ccccc3F)nn2)C1)c1ccc[nH]1 (stereo not given),cytotoxicity at 10 µM,7.4%
Cc1csc(C(=O)N2CCC(S(C)(=O)=O)C2)c1 (stereo not given),cytotoxicity at 10 µM,-5.21%
CC(C)NC(=O)N1CCOC2(CNC2)C1,cytotoxicity at 10 µM,-0.479%
Cc1ccc(CN2CC3(CCN(S(=O)(=O)c4ccccc4)C3)C2)o1,cytotoxicity at 10 µM,-2.3%
O=C([C@H]1CCCO1)N1CCC2(CCCN(CCOc3ccccc3)C2)C1 (stereo not given in full),cytotoxicity at 10 µM,-3.25%
O=C(N[C@@H]1CN(c2ncccn2)[C@@H]2CCCO[C@@H]21)c1cscn1,cytotoxicity at 10 µM,-142%
COCCC(=O)N1CC2(CCN(c3ccccc3)C2)C1,cytotoxicity at 10 µM,10.3%
CC(=O)N1CCO[C@@H]2CN(C(=O)c3ccccc3)CC[C@@H]2C1,cytotoxicity at 10 µM,5.29%
O=C(CO)N1CCCn2nnc(Cn3cccn3)c2C1,cytotoxicity at 10 µM,6.59%
COc1ccc2c(ccn2CCC(=O)/N=c2\[nH]nc(C3CCCO3)s2)c1 (stereo not given),cytotoxicity at 10 µM,-8.07%
O=C(NCCC1=CCCCC1)C1CCN(c2ccc3nncn3n2)CC1,cytotoxicity at 10 µM,-2.96%
CCCc1nc(N2CCC(C)CC2)c2c(n1)c(C)nn2CC,cytotoxicity at 10 µM,1.64%
CS(=O)(=O)N1CCCC(c2cccc(-c3ccccc3F)n2)C1 (stereo not given),cytotoxicity at 10 µM,-3.81%
CN(Cc1ncc(-c2ccccc2C(=O)O)s1)c1ncccn1,cytotoxicity at 10 µM,1.69%
CC(=O)N1CC(c2ccnc(Nc3nccs3)n2)C1,cytotoxicity at 10 µM,3.23%
CC(=O)N1CCOCC(Cc2ccc3c(ccn3C(C)=O)c2)C1 (stereo not given),cytotoxicity at 10 µM,1.64%
CC(=O)N1C[C@H](c2cc(O)nc(C)n2)[C@@H](c2ccccc2F)C1,cytotoxicity at 10 µM,1.65%
Oc1nc(C2CC2)nc2c1nnn2C1CCN(Cc2ccoc2)CC1,cytotoxicity at 10 µM,6.01%
Cn1cnc2ccc(NC(=O)CC3CCN(C4CCCCC4)CC3)cc21,cytotoxicity at 10 µM,25.9%
CCn1cc(C(=O)N(C)[C@@H]2CC[C@@H](N3CCCC3)[C@@H]2O)c(C)n1,cytotoxicity at 10 µM,5.92%
Cc1nc(C)n(CC(=O)N2CCCC(c3cc4ccccc4cn3)C2)n1 (stereo not given),cytotoxicity at 10 µM,-22.1%
Cc1cc(C)nc(N2CCC(CNC(=O)c3ccccn3)CC2)n1,cytotoxicity at 10 µM,-18.9%
CCc1nnc(Nc2cccc(C3CCN(C)CC3)n2)s1,cytotoxicity at 10 µM,-28.6%
O=C(c1ccncc1)N1CCCC(c2ncncc2-c2ccncc2)C1 (stereo not given),cytotoxicity at 10 µM,-17.2%
CNc1cc(N2CCC(O)(CNC(=O)c3ccc(C)nc3)C2)ncn1 (stereo not given),cytotoxicity at 10 µM,-25.3%
CC(C)CN1CCC(C(=O)NCCNC(=O)c2ccccc2)CC1,cytotoxicity at 10 µM,1.22%
CCc1cccc(CC(=O)NC2CCN(C(=O)NC(C)(C)C)CC2)c1,cytotoxicity at 10 µM,-4.73%
CSc1cc2c(cc1NC(=O)N(C)Cc1ccncc1)OCCO2,cytotoxicity at 10 µM,11.4%
Cc1ccc(S(N)(=O)=O)cc1C(=O)NC1CCCC1,cytotoxicity at 10 µM,1.86%
CNC(=O)Cc1noc(-c2cc3c(s2)CCCCCC3)n1,cytotoxicity at 10 µM,3.76%
CC(c1nc(C2CC2)no1)N1CCN(CCS(C)(=O)=O)CC1 (stereo not given),cytotoxicity at 10 µM,7.41%
CCc1nnc(SCC(=O)Nc2cc(C(C)(C)C)nn2C)[nH]1,cytotoxicity at 10 µM,7.28%
O=C1COc2cc(S(=O)(=O)NCCC3=CCCCC3)c(Br)cc2N1,cytotoxicity at 10 µM,15.7%
O=C(CCNc1ncccn1)NCCc1ccc(Cl)s1,cytotoxicity at 10 µM,-3.91%
O=C(NC1CCCCNC1=O)c1cc2ccccc2[nH]c1=O (stereo not given),cytotoxicity at 10 µM,-6.08%
Cn1c(=O)ccn(CC(=O)Nc2cccnc2)c1=O,cytotoxicity at 10 µM,-1.58%
CCN(Cc1ccco1)C(=O)NCc1nnc2n1CCCCC2,cytotoxicity at 10 µM,-4.73%
CC1CCN(CCNC(=O)C2CCN(C(=O)C(C)(C)C)CC2)CC1,cytotoxicity at 10 µM,6.81%
CCOC(C)C(=O)N1CCN(S(C)(=O)=O)CC1 (stereo not given),cytotoxicity at 10 µM,-5.35%
O=C(NS(=O)(=O)c1c(Cl)cccc1Cl)c1cccc2c1OCCO2,cytotoxicity at 10 µM,0.582%
C=C(C)CN1CCCC(CNS(C)(=O)=O)C1 (stereo not given),cytotoxicity at 10 µM,5.63%
Cc1cnn(CCNCC(O)c2ccc(S(C)(=O)=O)cc2)c1 (stereo not given),cytotoxicity at 10 µM,1.1%
O=C(Nc1nncs1)c1ccc(-n2cnnn2)cc1,cytotoxicity at 10 µM,5.25%
COCCNC(=O)NCCc1cccc(OC)c1O,cytotoxicity at 10 µM,9.31%
N#Cc1cccc(Cl)c1NCCCc1nc(=O)[nH][nH]1,cytotoxicity at 10 µM,24.2%
Cc1ncsc1CCN1CCN(C(=O)c2ccc(=O)[nH]c2)CC1,cytotoxicity at 10 µM,4.38%
O=C(Cc1cnn(-c2ccccc2)n1)NC(C1CC1)C1CC1,cytotoxicity at 10 µM,-9.66%
